Data set [1] concerns tyrosine kinases in HK-2 cells. The data set can be described thus: Inhibition of tyrosine kinase phosphorylation after uptake in HK-2 cells. The data set is classed as cell-based, human. Particulars: 10 μM, 24 hours incubation of HK-2 cells, lysis, ATP stimulation, Western blot. In a few lines:
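HK-2 cells were seeded at 1.5 × 10^4 per well, serum-starved overnight, then given 10 μM test compound or 0.1% (v/v) DMSO control for 24 h. Cells were PBS-washed and lysed with protease and phosphatase inhibitors, and protein was measured by BCA. Lysate was mixed with an equal volume of 10 μM ATP in Abl buffer (pH 7.5) and held 60 min at 37°C. 10 μg protein went to SDS-PAGE, anti-phosphotyrosine (PY20) blot and densitometry.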
A general note: Immunoblotting shows a protein as a band on a membrane.

Another data set has as its system HK-2 cells. As to the kind of experiment: In vitro cytotoxicity, sulforhodamine B assay. Particulars: Homo sapiens, HK-2, 24 h, read-out: IC50 cell viability. The data set is classed as cell-based. A general note: Sulforhodamine B stains cellular protein and so reports cell mass.
Data set [2] in a line: Plasma pharmacokinetics after a single intravenous injection. It counts as in vivo, mice. The procedure, abridged:
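Male C57Bl/6J mice (n = 15) received one intravenous dose of sunitinib malate, 1.7 μmol/kg (0.9 mg/kg), equimolar to a 20 mg/kg lysozyme conjugate. Blood was taken by cheek puncture at 1 min and at sacrifice time points, then centrifuged. Plasma sunitinib was measured by LC-MS/MS against standards of 10 ng/mL–1 μg/mL. Values are % of dose, assuming plasma volume 0.05 mL/g. Parameters come from two-compartment curve fitting.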

The nature of data set [3]: Renal accumulation pharmacokinetics after a single intravenous injection. The data set is classed as in vivo, mice. The procedure, abridged:
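After one intravenous dose of sunitinib malate, 1.7 μmol/kg (0.9 mg/kg), to male C57Bl/6J mice, kidneys were collected at set times and frozen at −80°C. Kidneys were homogenised in 4% BSA to 0.1 g tissue/mL. Sunitinib was measured by LC-MS/MS against homogenate standards of 10–500 ng/mL, and renal levels are expressed as % of injected dose.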

Another data set concerns the target PDGFR-β (Mus musculus, UniProt P05622). The data set can be described thus: Western blot of p-PDGFR-β in renal cortex, UUO model. It counts as in vivo. Particulars: UUO mice 3 days; three daily ip injections 50 mg/kg sunitinib malate. In a few lines:
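Male C57Bl/6J mice sacrificed after 3 days UUO; ip sunitinib malate 50 mg/kg, with 2nd/3rd doses at 24 and 48 h. Cortex homogenized in RIPA with protease/phosphatase inhibitors and EDTA. Blots blocked 1 h at room temperature in 5% milk/TBS-T. Probed overnight at 4°C with rabbit anti-p-PDGFR-β (Tyr740, 1:200) or β-actin (1:1000) in TBS-T/5% BSA.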

The test system of data set [4] is collagen 1A2, PAI-1, fibronectin, and MCP-1. As to the kind of experiment: Renal mRNA expression of profibrotic genes. Particulars: UUO mice 3 days; three daily ip injections 50 mg/kg sunitinib malate. It counts as in vivo. The procedure, abridged:
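Male C57Bl/6J mice, 3-day UUO; groups n=6–7; single iv test compound or sunitinib malate, or ip sunitinib malate 50 mg/kg with later doses at 24 and 48 h. TaqMan qRT-PCR on whole kidney and cortex. mRNA normalized to TBP and expressed relative to non-obstructed control mice (set at 1). Mean ± SEM; one-way ANOVA, P < 0.05.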

Data set [5] relates to α-SMA, collagen IV, and vimentin. As to the kind of experiment: Immunostaining of fibrotic markers in kidney sections, UUO model. The data set is classed as in vivo. The note with it: UUO mice 3 days; daily 50 mg/kg sunitinib malate ip. In a few lines: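 Male C57Bl/6J mice, 3-day UUO; n=7 per treatment group, n=6 per control. Dosing: single iv test compound (40 mg/kg conjugate) or equimolar iv sunitinib malate (3.4 μmol/kg), or ip sunitinib malate 50 mg/kg with 2nd/3rd doses at 24 and 48 h. Sections 3 μm, peroxide/azide block pH 5.8; 15-min boil citrate pH 6.0 (collagen IV, vimentin) or Tris/EDTA pH 9.0 (α-SMA); primaries 1 h RT (1:400, 1:400, 1:200).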

In data set [6] the test system is UUO-induced tubulointerstitial fibrosis. The data set can be described thus: Overall antifibrotic effect in UUO-induced tubulointerstitial fibrosis. The note with it: UUO mice, daily 50 mg/kg sunitinib malate. It counts as in vivo. In a few lines:
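Male C57Bl/6J mice weighing 13–25 g had unilateral ureteral obstruction and were killed after 3 days. Sunitinib malate was given as three daily intraperitoneal injections of 50 mg/kg (94 μmol/kg), n = 7. Controls were normal mice and untreated UUO mice, n = 6 each. Kidneys were scored for collagen IV, vimentin and α-SMA immunostaining and p-PDGFR-β (Tyr740) Western blot. Data are mean ± SEM.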

The next data set deals with P-glycoprotein (P-gp). Particulars: cited from earlier work.
The test system of a further data set is ABCG2. Particulars: cited from earlier work.
Where [7] appears, read: mice, single iv, equimolar 1.7 μmol/kg, kidneys.
Where [8] appears, read: mice, single iv, equimolar 1.7 μmol/kg, kidneys, listed as sunitinib.

As usually defined, the IC50 is the concentration at which inhibition is half-maximal. One may read the half-life as the time in which the quantity being followed falls by half. Higher therefore signals slow loss.

The structures appear in SMILES notation.

Sequence of PDGFR-β (P05622 32-1098): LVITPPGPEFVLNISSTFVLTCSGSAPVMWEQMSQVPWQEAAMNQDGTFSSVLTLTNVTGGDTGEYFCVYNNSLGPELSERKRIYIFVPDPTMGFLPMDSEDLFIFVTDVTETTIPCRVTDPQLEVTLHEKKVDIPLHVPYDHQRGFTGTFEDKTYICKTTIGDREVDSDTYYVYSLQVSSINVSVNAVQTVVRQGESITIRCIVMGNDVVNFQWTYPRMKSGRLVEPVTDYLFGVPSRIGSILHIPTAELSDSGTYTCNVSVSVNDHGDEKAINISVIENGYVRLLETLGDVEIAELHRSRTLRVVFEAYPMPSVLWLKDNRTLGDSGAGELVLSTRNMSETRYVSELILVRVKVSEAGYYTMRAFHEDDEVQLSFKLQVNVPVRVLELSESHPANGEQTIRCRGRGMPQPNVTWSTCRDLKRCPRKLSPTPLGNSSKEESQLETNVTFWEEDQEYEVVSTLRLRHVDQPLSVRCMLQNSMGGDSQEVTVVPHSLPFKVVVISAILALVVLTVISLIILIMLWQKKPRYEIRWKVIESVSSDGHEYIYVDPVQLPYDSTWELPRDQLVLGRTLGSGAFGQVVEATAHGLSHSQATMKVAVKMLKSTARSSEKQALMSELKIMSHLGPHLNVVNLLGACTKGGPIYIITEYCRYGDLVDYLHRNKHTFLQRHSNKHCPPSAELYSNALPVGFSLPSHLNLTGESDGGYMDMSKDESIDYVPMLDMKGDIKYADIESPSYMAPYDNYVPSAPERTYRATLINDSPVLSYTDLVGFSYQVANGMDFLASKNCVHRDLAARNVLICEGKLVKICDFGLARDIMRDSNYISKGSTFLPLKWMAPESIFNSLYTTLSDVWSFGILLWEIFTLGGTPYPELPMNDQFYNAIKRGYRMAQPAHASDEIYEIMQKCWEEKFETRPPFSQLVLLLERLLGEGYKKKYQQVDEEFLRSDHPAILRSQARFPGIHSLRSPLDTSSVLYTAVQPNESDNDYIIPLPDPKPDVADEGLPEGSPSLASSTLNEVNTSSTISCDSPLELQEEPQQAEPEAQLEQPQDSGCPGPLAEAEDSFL

Consider `CCN(CC)CCNC(=O)c1c(C)[nH]c(/C=C2\C(=O)Nc3ccc(F)cc32)c1C` [Sunitinib, sunitinib], for which the “inhibitory effect on phosphorylation of tyrosine kinases” value in [1] is on record as “strongly inhibited multiple kinases”. In the data set with HK-2 cells, the IC50 worked out at 12 µM. Besides, the half-life in data set [2] (C57Bl/6J, mouse, plasma, iv, 0.9 mg/kg) is 25 min; in data set [3] (C57BI/6 J, mouse, kidneys, iv, 0.9 mg/kg), 66 min. Moreover, in data set [2] (mice, single iv, equimolar 1.7 μmol/kg, plasma), the “Peripheral distribution volume (V2)” value came to 87 mL. The “initial distribution volume (V1) relative to 17864-ULS-lysozyme” value in [2] (mice, single iv, equimolar dose) was “over 15 fold”. In addition, the “time to almost complete elimination from the kidneys” value in data set [3] (mice, after administration) is no more than 12 h. Besides, the “time to maximum renal levels” value in data set [3] (mice, single iv, equimolar 1.7 μmol/kg) was no more than 30 min. In addition, the “AUC0–∞” value in [3] (setting [7]) was found to be 9.4% dose*hours; in [3] (setting [8]) it was 9.4 % dose*hours. The “Cmax (% of the dose)” value in data set [3] (setting [7]) and in data set [3] (setting [8]) was 4.9% each time. Besides, at PDGFR-β, the “p-PDGFR-β levels in the renal cortex” value is reported as “decreased p-PDGFR-β levels in the renal cortex”. Moreover, the “renal mRNA expression of collagen 1A2, PAI-1, fibronectin, MCP-1” value in data set [4] is “significantly lower renal mRNA levels of collagen 1A2 and fibronectin”. In addition, in data set [5], the “renal deposition of α-SMA, collagen IV, and vimentin” value was “decreased the deposition of vimentin in the kidneys, although these differences were not significant”. Also, the values for the antifibrotic effect entry in data set [6] (listed as sunitinib) and in [6] (listed as sunitinib malate) were “reduction of some of the studied markers” and “antifibrotic responses”, respectively. Besides, the “substrate of efflux transporter P-gp” value with P-glycoprotein (P-gp) is “substrate”. Further, the “substrate of efflux transporter ABCG2” value with ABCG2 was “substrate”.

Values taken from publication PMC3273977 (International Journal of Nanomedicine, 2012).
